From ChEMBL document CHEMBL4219038, “1-Thiazol-2-yl-N-3-methyl-1H-pyrozole-5-carboxylic acid derivatives as antitumor agents” (Bioorg Med Chem Lett, 2017)
≈ marks a conversion by molar mass, not a printed value. Calls of active or inactive are those of the source. The rule behind the calls is not given here.

Key:
[1] = Antiproliferative activity against human […] cells; assay type: functional, cell-based
[2] = Kinetic solubility of the compound in PBS buffer at pH 7.4 in presence of 10% FBS; assay type: physicochemical; settings: PBS buffer with 10% FBS, read-out: Kinetic_solubility
[3] = Plasma concentration (7 hrs) in J:Nu mouse at 10 mg/kg, po qd for 7 days measured on day 5; assay type: ADME, organism-based
Method in brief: (§1)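 J:Nu female mice, N = 4 per group, dosed orally once daily at 10, 30 or 60 mg/kg in 5% NMP, 10% PEG-400, 15% Solutol, 70% D5W. Blood was sampled every other day, alternating Cmax and predose draws. Plasma concentration was taken 7 h after dosing.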

Mus musculus [4] = experiment: Toxicity in J:Nu mouse assessed as changes in organ weight at 30 mg/kg, po qd for 7 days followed by 90 mg/kg, po qd for 5 days from day 8 to 13 measured 48 hrs after post last dose by pathology analysis; assay type: organism-based; settings: in vivo
Method in brief: (§2)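 In J:Nu female mice (N = 4 per group), dosing was oral once daily at 30 or 60 mg/kg in 5% NMP/10% PEG-400/15% Solutol/70% D5W for 7 days. Doses were then raised to 90 or 120 mg/kg respectively on days 8–13. Clinical signs and body weights were recorded daily. Gross pathology, with spleen and liver weights, was done 48 h after the last dose.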

A2780 = experiment: Antiproliferative activity against human A2780 cells; assay type: functional, cell-based
Mus musculus [5] = experiment: Toxicity in J:Nu mouse assessed as induction of changes in critical clinical parameters at 60 mg/kg, po qd for 7 days followed by 120 mg/kg, po qd for 5 days from day 8 to 13; assay type: organism-based; settings: in vivo; method in brief: as §2
[6] = Dose normalized Cmax in J:Nu mouse plasma at 10 mg/kg, po qd for 7 days; assay type: ADME, organism-based; settings: in vivo, 168 h
Method in brief: (§3)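 J:Nu female mice, N = 4 per group, dosed orally once daily at 10, 30 or 60 mpk in 5% NMP, 10% PEG-400, 15% Solutol, 70% D5W. The 30 and 60 mpk groups were raised to 90 and 120 mpk from day 8 to 13.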

HCT-116 = experiment: Antiproliferative activity against human HCT116 cells; assay type: functional, cell-based
[7] = Dose normalized AUC (0 to infinity) in J:Nu mouse plasma at 60 mg/kg, po qd for 7 days followed by 120 mg/kg, po qd for 5 days from day 8 to 13; assay type: ADME, organism-based; settings: in vivo; method in brief: as §3
[8] = Cmax in mouse at 2.5 mg/kg; assay type: ADME, organism-based; set-up: dose 2.5 mg/kg; settings: in vivo
[9] = Plasma concentration (7 hrs) in J:Nu mouse at 60 mg/kg, po qd for 7 days measured on day 5; assay type: ADME, organism-based; method in brief: as §1
[10] = Dose normalized Cmax in J:Nu mouse plasma at 60 mg/kg, po qd for 7 days followed by 120 mg/kg, po qd for 5 days from day 8 to 13; assay type: ADME, organism-based; settings: in vivo; method in brief: as §3
BJAB [11] = experiment: Induction of apoptosis in human BJAB cells by high content cell imaging studies; assay type: functional, cell-based
[12] = MRT in mouse at 2.5 mg/kg, po; assay type: ADME, organism-based; settings: in vivo
[13] = Tmax in po dosed mouse; assay type: ADME, organism-based; settings: in vivo
Mus musculus [14] = experiment: Ratio of Cmax in mouse at 2.5 mg/kg, po to Cmax in mouse at 100 mg/kg, po; assay type: ADME, organism-based; settings: in vivo
[15] = MRT in mouse at 100 mg/kg, po; assay type: ADME, organism-based; settings: in vivo
BJAB [16] = experiment: Antiproliferative activity against human BJAB cells after 4 days; assay type: functional, cell-based; settings: Homo sapiens, BJAB, 96 h; read-out: EC50
SU-DHL10 = experiment: Antiproliferative activity against human SU-DHL10 cells; assay type: functional, cell-based
[17] = Cmax in mouse at 50 mg/kg; assay type: ADME, organism-based; set-up: dose 50 mg/kg; settings: in vivo
[18] = Kinetic solubility of the compound in PBS buffer at pH 7.4; assay type: physicochemical; settings: read-out: Kinetic_solubility
Method in brief: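 Kinetic solubility measured in PBS buffer, pH 7.4.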

[19] = Initial plasma concentration in iv dosed mouse; assay type: ADME, organism-based
[20] = Dose normalized Cmax in J:Nu mouse plasma at 30 mg/kg, po qd for 7 days followed by 90 mg/kg, po qd for 5 days from day 8 to 13; assay type: ADME, organism-based; settings: in vivo; method in brief: as §3
NCI-H460 = experiment: Antiproliferative activity against human NCI-H460 cells; assay type: functional, cell-based
[21] = MRT in mouse at 10 mg/kg, po; assay type: ADME, organism-based; settings: in vivo
[22] = Dose normalized AUC (0 to infinity) in J:Nu mouse plasma at 10 mg/kg, po qd for 7 days; assay type: ADME, organism-based; settings: in vivo, 168 h; method in brief: as §3
[23] = Oral bioavailability in mouse; assay type: ADME, organism-based; settings: in vivo
B cell = experiment: Antiproliferative activity against human primary B cells; assay type: cell-based
Mus musculus [24] = experiment: Toxicity in J:Nu mouse assessed as organ damage at 30 mg/kg, po qd for 7 days followed by 90 mg/kg, po qd for 5 days from day 8 to 13 measured 48 hrs after post last dose by pathology analysis; assay type: organism-based; settings: in vivo; method in brief: as §2

**Q.** For Cc1nn(-c2nc(-c3ccc(Cl)c(Cl)c3)c(SC(C)C)s2)c(C(=O)O)c1-c1cc(Cl)cc(Cl)c1, which IC50 [1] is on record?
**A.** Its IC50 is 1570 nM.

**Q.** What about the solubility kinetic [2] of the same compound?
**A.** The solubility kinetic was greater than 200 µM.

**Q.** What about the concentration at 7 h [3] of the same compound?
**A.** Its concentration at 7 h is 18200 ng/mL.

**Q.** And the Activity (Mus musculus [4])?
**A.** The Activity was “Non-Toxic”.

**Q.** What about the IC50 (A2780) of the same compound?
**A.** Its IC50 is 290 nM.

**Q.** And the Activity (Mus musculus [5])?
**A.** The Activity was “Non-Toxic”.

**Q.** And the Cmax/dose [6]?
**A.** The Cmax/dose was 2897.9 ng/mL.

**Q.** What about the IC50 (HCT-116) of the same compound?
**A.** The IC50 was 600 nM.

**Q.** And the AUC/dose [7]?
**A.** The AUC/dose was 12800 ng·kg·h/mL/mg.

**Q.** What about the Cmax [8] of the same compound?
**A.** The Cmax was 1320 ng/mL.

**Q.** What about the concentration at 7 h [9] of the same compound?
**A.** The concentration at 7 h was 79800 ng/mL.

**Q.** What about the Cmax/dose [10] of the same compound?
**A.** Its Cmax/dose is 1066.5 ng/mL.

**Q.** What about the Activity (BJAB [11]) of the same compound?
**A.** Its Activity is “Active”.

**Q.** What about the MRT [12] of the same compound?
**A.** Its MRT is 15.1 h.

**Q.** What about the Tmax [13] of the same compound?
**A.** Its Tmax is 5 h.

**Q.** What about the Ratio (Mus musculus [14]) of the same compound?
**A.** Its Ratio is 0.9.

**Q.** And the MRT [15]?
**A.** Its MRT is 14.3 h.

**Q.** And the EC50 (BJAB [16])?
**A.** The EC50 was 554 nM.

**Q.** And the IC50 (SU-DHL10)?
**A.** The IC50 was 430 nM.

**Q.** What about the Cmax [17] of the same compound?
**A.** Its Cmax is 138000 ng/mL.

**Q.** And the solubility kinetic [18]?
**A.** The solubility kinetic was 40.2 µM (≈ 23 µg/mL).

**Q.** What about the C0 [19] of the same compound?
**A.** The C0 was 3190 ng/mL.

**Q.** What about the Cmax/dose [20] of the same compound?
**A.** Its Cmax/dose is 1494.3 ng/mL.

**Q.** What about the IC50 (NCI-H460) of the same compound?
**A.** The IC50 was 330 nM.

**Q.** And the MRT [21]?
**A.** The MRT was 10.1 h.

**Q.** And the AUC/dose [22]?
**A.** The AUC/dose was 33000 ng·kg·h/mL/mg.

**Q.** And the bioavailability [23]?
**A.** The bioavailability was 48.4%.

**Q.** And the IC50 (B cell)?
**A.** The IC50 was greater than 40000 nM.

**Q.** What about the Activity (Mus musculus [24]) of the same compound?
**A.** The Activity was “Non-Toxic”.
